Data published in ChEMBL document CHEMBL1154417, “In vitro antiviral activity of the novel, tyrosyl-based human immunodeficiency virus (HIV) type 1 protease inhibitor brecanavir (GW640385) in combination with other antiretrovirals and against a panel of protease inhibitor-resistant HIV” (Antimicrob Agents Chemother, 2007).
pEC50, pKi: −log10 of the molar value. Calls of active or inactive are those of the source. The rule behind the calls is not given here.

Columns and labels:
[1] = test system: Human immunodeficiency virus 1; assay: Antiviral activity against HIV1 HXB2 in human MT4 cells assessed as inhibition of viral-induced viral cytopathic effect in presence of 10% fetal bovine serum and 30% human serum by MTS assay; format: functional, organism-based; conditions: Human immunodeficiency virus 1, HXB2, MT4
Outline: (§1)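 MT-4 cells batch-infected with HIV-1 HXB2 at MOI 0.0001 for 1 h at 37°C. Cells then plated at 4 × 10^4 per well onto serially diluted compound in medium containing 10% or 40% FBS, or 10–40% human serum. After 5 days, EC50 from MTS viability.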

[2] = test system: Human immunodeficiency virus 1; assay: Antiviral activity against HIV1 NL4-3; format: functional, organism-based; conditions: Human immunodeficiency virus 1, NL4-3
[3] = test system: Human immunodeficiency virus 1; assay: Antiviral activity against HIV1 drug resistant mutant isolates from protease inhibitor treated HIV patient; format: functional, organism-based
[4] = test system: Human immunodeficiency virus 1; assay: Antiviral activity against HIV1 HXB2 in human MT4 cells assessed as inhibition of viral-induced viral cytopathic effect in presence of 10% fetal bovine serum by MTS assay; format: functional, organism-based; conditions: Human immunodeficiency virus 1, HXB2, MT4; outline: as §1
[5] = test system: Human immunodeficiency virus 1; assay: Antiviral activity against HIV1 BaL in human PBMC assessed as blockade of reverse transcriptase activity; format: functional, organism-based; conditions: Human immunodeficiency virus 1, BaL
Outline: (§2)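 PHA-stimulated PBMCs, 8 × 10^6 cells/ml in RPMI with 20% FBS and 10% IL-2, preincubated 1 h at 37°C with compound serially diluted fourfold. Then infected with virus premixed with compound (IIIB for line 2, Ba-L for line 3). After 7 days, RT activity measured in supernatant. EC50 from mean percent inhibition; n = 3 for IIIB, 8 for Ba-L.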

[6] = test system: Human immunodeficiency virus 1; assay: Antiviral activity against HIV1 HXB2 in human MT4 cells assessed as inhibition of viral-induced viral cytopathic effect in presence of 10% fetal bovine serum and 10% human serum by MTS assay; format: functional, organism-based; conditions: Human immunodeficiency virus 1, HXB2, MT4; outline: as §1
[7] = test system: Human immunodeficiency virus 1; assay: Antiviral activity against HIV1 HXB2 in human MT4 cells assessed as inhibition of viral-induced viral cytopathic effect in presence of 10% fetal bovine serum and 40% human serum by MTS assay; format: functional, organism-based; conditions: Human immunodeficiency virus 1, HXB2, MT4; outline: as §1
[8] = test system: Human immunodeficiency virus 1; assay: Antiviral activity against HIV1 HXB2 in human MT4 cells assessed as inhibition of viral-induced viral cytopathic effect in presence of 40% fetal bovine serum by MTS assay; format: functional, organism-based; conditions: Human immunodeficiency virus 1, HXB2, MT4; outline: as §1
[9] = test system: Human immunodeficiency virus 1; assay: Antiviral activity against HIV1 HXB2 in human MT4 cells assessed as inhibition of viral-induced viral cytopathic effect in presence of 10% fetal bovine serum and 20% human serum by MTS assay; format: functional, organism-based; conditions: Human immunodeficiency virus 1, HXB2, MT4; outline: as §1
[10] = biological target: T1, Protease (Human immunodeficiency virus 1, UniProt Q9YQ12); assay: Inhibition of HIV1 protease by fluorescent peptide substrate based assay
Outline: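 HIV-1 protease Ki from a continuous fluorescence activity assay using a fluorescent peptide substrate. Alternatively, Ki was calculated from the association and dissociation rate constants of the enzyme-inhibitor complex.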

[11] = test system: Human immunodeficiency virus 1; assay: Ratio of EC50 for HIV1 drug resistant mutant isolates from protease inhibitor treated HIV patient to EC50 for drug sensitive HIV1 NL4-3; format: functional
Outline: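 Recombinant virus assay with clinical isolates from PI-experienced patients (94 isolates). Fold change is the EC50 against each isolate over the EC50 against reference wild-type HIV-1 NL4-3.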

[12] = test system: Human immunodeficiency virus 1; assay: Ratio of EC50 for HIV1 HXB2 in presence of 40% human serum to EC50 for HIV1 HXB2 in presence of 10% fetal bovine serum; format: functional; outline: as §1
[13] = test system: Human immunodeficiency virus 1; assay: Ratio of EC50 for HIV1 HXB2 in presence of 10% human serum to EC50 for HIV1 HXB2 in presence of 10% fetal bovine serum; format: functional; outline: as §1
[14] = test system: Human immunodeficiency virus 1; assay: Ratio of EC50 for HIV1 HXB2 in presence of 20% human serum to EC50 for HIV1 HXB2 in presence of 10% fetal bovine serum; format: functional; outline: as §1
[15] = test system: Human immunodeficiency virus 1; assay: Ratio of EC50 for HIV1 HXB2 in presence of 30% human serum to EC50 for HIV1 HXB2 in presence of 10% fetal bovine serum; format: functional; outline: as §1
[16] = biological target: T1, Protease; assay: Inhibition of HIV1 protease
Outline: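 Ki derived either from a continuous fluorescence activity assay of HIV-1 protease or from the ratio of the dissociation first-order rate constant to the bimolecular association rate constant for enzyme–inhibitor binding.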

[17] = test system: Human immunodeficiency virus 1; assay: Ratio of EC50 for HIV1 HXB2 in presence of 40% fetal bovine serum to EC50 for HIV1 HXB2 in presence of 10% fetal bovine serum; format: functional; outline: as §1
[18] = Protein binding in human plasma; format: ADME, cell-free; conditions: read-out: PPB (converted)
[19] = Cytotoxicity against human U937 cells; format: cell-based, U-937
[20] = test system: Human immunodeficiency virus 1; assay: Ratio of EC50 for HIV1 HXB2 in presence of 40 mg/ml HSA and 1 mg/ml alpha1-acid glycoprotein to EC50 for HIV1 HXB2; format: functional
Outline: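 Same MT-4/HXB2 batch-infection format (MOI 0.0001, 1 h, 4 × 10^4 cells/well, 5-day MTS read-out), run with 40 mg/ml human serum albumin plus 1 mg/ml α1-acid glycoprotein.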

[21] = Cytotoxicity against human IM9 cells; format: cell-based, IM-9; conditions: read-out: CCIC50
Outline: (§3)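 Uninfected B- and T-cell lines were exposed to serially diluted compound up to a highest concentration of 25 μM. The cell culture 50% inhibitory concentration (CCIC50) was determined.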

[22] = test system: Human immunodeficiency virus 1; assay: Antiviral activity against HIV1 3B in human MT4 cells assessed as inhibition of viral-induced viral cytopathic effect by MTS assay; format: functional, organism-based; conditions: Human immunodeficiency virus 1, 3B
Outline: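 MT-4 cells in RPMI 1640 with 20% FBS, 20% IL-2 and gentamicin, 5 × 10^5 cells/ml, infected with HIV-1 IIIB at 100 TCID50 per well for 1 h at 37°C. Cells diluted sixfold onto serially diluted compound and incubated 5 days. Cytopathic effect read by MTS staining at OD 492 nm. EC50 by Hill-equation curve fit; n = 8.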

[23] = test system: Human immunodeficiency virus 1; assay: Antiviral activity against HIV1 HXB2 in human HeLa cells by HeLa-CD4 MAGI assay; format: functional, organism-based; conditions: Human immunodeficiency virus 1, HXB2, HeLa
Outline: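 HeLa-CD4-LTR-β-gal cells kept in DMEM with 10% FBS and infected with HIV-1 HXB2 in a single-round assay. Read-out is β-galactosidase activity; n = 2; tested up to about 50 μM, the solubility limit.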

[24] = Cytotoxicity against human MOLT4 cells; format: cell-based, MOLT-4; conditions: read-out: CCIC50; outline: as §3
[25] = test system: Human immunodeficiency virus 1; assay: Antiviral activity against HIV1 HXB2 in human HeLa cells up to 50 uM by HeLa-CD4 MAGI assay; format: functional, organism-based
Outline: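 HeLa-CD4-LTR-β-gal cells grown in DMEM with 10% FBS and infected with HIV-1 HXB2 for a single round of infection. Read-out is β-galactosidase activity. Tested up to the solubility limit (about 50 μM). EC50 from 2 determinations.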

[26] = Selectivity index, ratio of CCIC50 for human MT4 cells to IC50 for HIV1 3B; format: functional
[27] = test system: Human immunodeficiency virus 1; assay: Antiviral activity against HIV1 3B in human PBMC assessed as blockade of reverse transcriptase activity; format: functional, organism-based; conditions: Human immunodeficiency virus 1, 3B; outline: as §2
[28] = Cytotoxicity against human MT4 cells; format: cell-based; conditions: read-out: CCIC50
Outline: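 Mock-infected MT-4 cells run in parallel with the HIV-1 IIIB antiviral assay, in RPMI 1640 with FBS, IL-2 and gentamicin. Incubated 5 days at 37°C, 5% CO2, then MTS viability read at OD 492 nm. Highest concentration tested 25 μM. Reported as CCIC50.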

[29] = test system: Human immunodeficiency virus 1; assay: Antiviral activity against HIV1 HXB2 in human MT4 cells assessed as inhibition of viral-induced viral cytopathic effect by MTS assay; format: functional, organism-based; conditions: Human immunodeficiency virus 1, HXB2, MT4; outline: as §1

T1 sequence (Q9YQ12 whole entry): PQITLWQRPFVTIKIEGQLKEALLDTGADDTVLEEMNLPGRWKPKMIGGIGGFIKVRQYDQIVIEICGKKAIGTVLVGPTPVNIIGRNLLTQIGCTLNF

## CC(C)CN(C[C@@H](O)[C@H](Cc1ccccc1)NC(=O)O[C@H]1CO[C@H]2OCC[C@H]21)S(=O)(=O)c1ccc(N)cc1
[1]
  pEC50: 7.72
[2]
  pEC50: 9.11
[3]
  pEC50: 8.34
[4]
  pEC50: 8.25
[5]
  pEC50: 8.55
[6]
  pEC50: 7.96
[7]
  pEC50: 7.66
[8]
  pEC50: 7.96
[9]
  pEC50: 7.82

## CCC[C@@]1(CCc2ccccc2)CC(O)=C([C@H](CC)c2cccc(NS(=O)(=O)c3ccc(C(F)(F)F)cn3)c2)C(=O)O1
[1]
  pEC50: 6.24
[10]
  pKi: 11.10
[2]
  pEC50: 7.12
[3]
  pEC50: 6.72
[4]
  pEC50: 7.39
[11]
  Ratio EC50: 2.4
[12]
  Ratio EC50: 16
[5]
  pEC50: 6.52
[6]
  pEC50: 6.51
[13]
  Ratio EC50: 7.7
[14]
  Ratio EC50: 12.4
[7]
  pEC50: 6.18
[15]
  Ratio EC50: 14.1
[9]
  pEC50: 6.29

## Cc1c(O)cccc1C(=O)N[C@@H](CSc1ccccc1)[C@H](O)CN1C[C@H]2CCCC[C@H]2C[C@H]1C(=O)NC(C)(C)C
[5]
  pEC50: 7.44

## CC(C)(C)NC(=O)[C@@H]1CN(Cc2cccnc2)CCN1C[C@@H](O)C[C@@H](Cc1ccccc1)C(=O)N[C@H]1c2ccccc2C[C@H]1O.O
[2]
  pEC50: 8.01
[3]
  pEC50: 6.66
[11]
  Ratio EC50: 26

## CC(C)CN(C[C@@H](O)[C@H](Cc1ccccc1)NC(=O)O[C@H]1CCOC1)S(=O)(=O)c1ccc(N)cc1
[10]
  pKi: 10.24
[16]
  pKi: 10.44
[2]
  pEC50: 7.82
[3]
  pEC50: 6.72
[11]
  Ratio EC50: 13.7
[5]
  pEC50: 7.24

## Cc1nc(COc2ccc(C[C@H](NC(=O)O[C@H]3CO[C@H]4OCC[C@H]43)[C@H](O)CN(CC(C)C)S(=O)(=O)c3ccc4c(c3)OCO4)cc2)cs1 [BRECANAVIR]
[1]
  pEC50: 8.59
[17]
  Ratio EC50: 1.6
[18]
  fraction unbound: 0.02
[19]
  CC50: > 25000 nM
[20]
  Ratio EC50: 8.2
[2]
  pEC50: 9.74
[3]
  pEC50: 9.06
[4]
  pEC50: 9.15
[11]
  Ratio EC50: 6.6
[21]
  CC50: > 25000 nM
[22]
  pEC50: 9.36
[12]
  Ratio EC50: 5.2
[5]
  pEC50: 9.38
[6]
  pEC50: 8.85
[23]
  pEC50: < 4.05
[24]
  CC50: > 25000 nM
[25]
  Activity: inactive
[13]
  Ratio EC50: 1.9
[26]
  Ratio: >55000
[27]
  pEC50: 9.70
[14]
  Ratio EC50: 2.2
[7]
  pEC50: 8.42
[28]
  CC50: > 25000 nM
[15]
  Ratio EC50: 3.6
[8]
  pEC50: 8.96
[29]
  pEC50: 9.28
[9]
  pEC50: 8.66

## COC(=O)N[C@H](C(=O)N[C@@H](Cc1ccccc1)[C@@H](O)CN(Cc1ccc(-c2ccccn2)cc1)NC(=O)[C@@H](NC(=O)OC)C(C)(C)C)C(C)(C)C [ATAZANAVIR]
[2]
  pEC50: 8.77
[3]
  pEC50: 7.33
[11]
  Ratio EC50: 26
[5]
  pEC50: 8.36

## Cc1cccc(C)c1OCC(=O)N[C@@H](Cc1ccccc1)[C@@H](O)C[C@H](Cc1ccccc1)NC(=O)[C@H](C(C)C)N1CCCNC1=O [LOPINAVIR]
[2]
  pEC50: 8.36
[3]
  pEC50: 6.64
[11]
  Ratio EC50: 43
